Measured values from ChEMBL document CHEMBL1165950, “Design and synthesis of new potent anticancer pyrazoles with high FLT3 kinase inhibitory selectivity” (Bioorg Med Chem, 2010).

Tests used:
Format in all cases: functional
NCI-H522 = experiment: Growth inhibition of human NCI-H522 cells after 48 hrs by sulforhodamine B assay; details: NCI-H522, 48 h; for CC50: read-out: LC50 (the source's name)
Procedure, shortened: (§1)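 NCI 60-cell screen, five-dose mode. Cells grown in RPMI 1640 with 5% FBS and 2 mM L-glutamine and plated at 5000-40,000 cells/well according to doubling time. After 24 h preincubation, a Tz plate was TCA-fixed. Five concentrations (10-fold or 1/2 log dilutions) were applied for 48 h at 37 °C. SRB staining read at 515 nm. IC50 taken from [(Ti-Tz)/(C-Tz)]×100 = 50.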

K562 = experiment: Growth inhibition of human K562 cells after 48 hrs by sulforhodamine B assay; details: K562, 48 h; procedure, shortened: as §1
IGROV-1 = experiment: Cytotoxicity against human IGROV1 cells assessed as cell growth at 10 uM after 48 hrs by sulforhodamine B assay; details: IGROV-1, 48 h, read-out: Activity
SNB-19 = experiment: Cytotoxicity against human SNB19 cells assessed as cell growth at 0.01 uM after 48 hrs by sulforhodamine B assay; details: SNB-19, 48 h, read-out: Activity
SK-MEL-2 [1] = experiment: Cytotoxicity against human SK-MEL-2 cells assessed as cell growth at 1 uM after 48 hrs by sulforhodamine B assay; details: SK-MEL-2, 48 h, read-out: Activity
MDA-MB-468 = experiment: Growth inhibition of human MDA-MB-468 cells after 48 hrs by sulforhodamine B assay; details: MDA-MB-468, 48 h; procedure, shortened: as §1
DU-145 = experiment: Growth inhibition of human DU145 cells after 48 hrs by sulforhodamine B assay; details: DU-145, 48 h
Procedure, shortened: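 NCI five-dose SRB assay in RPMI 1640 with 5% FBS and 2 mM L-glutamine. Cells were preincubated 24 h, then exposed 48 h at 37 °C to five concentrations (10-fold or half-log serial dilutions from DMSO stocks). TCA fixation, SRB staining, and absorbance at 515 nm followed. IC50 was taken where [(Ti−Tz)/(C−Tz)]×100 = 50, with Tz as time-zero cell density.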

MOLT-4 = experiment: Cytotoxicity against human MOLT4 cells assessed as cell growth at 0.01 uM after 48 hrs by sulforhodamine B assay; details: MOLT-4, 48 h, read-out: Activity
SK-OV-3 [2] = experiment: Cytotoxicity against human SKOV3 cells assessed as cell growth at 10 uM after 48 hrs by sulforhodamine B assay; details: SK-OV-3, 48 h, read-out: Activity
SK-OV-3 [3] = experiment: Cytotoxicity against human SKOV3 cells assessed as cell growth at 0.001 uM after 48 hrs by sulforhodamine B assay; details: SK-OV-3, 48 h, read-out: Activity
SF-268 [4] = experiment: Cytotoxicity against human SF268 cells assessed as cell growth at 100 nM after 48 hrs by sulforhodamine B assay; details: SF-268, 48 h, read-out: Activity
CAKI-1 [5] = experiment: Cytotoxicity against human Caki1 cells assessed as cell growth at 10 uM; details: read-out: Activity
Procedure, shortened: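 Single-dose NCI-60 screen at 10 µM. Cells were grown in RPMI 1640 with 5% FBS and 2 mM L-glutamine, then treated for 48 h at 37 °C. Protein was measured by SRB staining with absorbance at 515 nm. Percentage growth was recorded, and inhibition percentage was calculated as 100 minus growth percentage.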

OVCAR-4 = experiment: Cytotoxicity against human OVCAR4 cells assessed as cell growth at 100 nM after 48 hrs by sulforhodamine B assay; details: OVCAR-4, 48 h, read-out: Activity
CAKI-1 [6] = experiment: Cytotoxicity against human Caki1 cells assessed as cell growth at 10 uM after 48 hrs by sulforhodamine B assay; details: CAKI-1, 48 h, read-out: Activity
MDA-MB-435 = experiment: Cytotoxicity against human MDA-MB-435 cells assessed as cell growth at 10 uM; details: read-out: Activity
Procedure, shortened: (§2)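 NCI-60 screen: cells grown in RPMI 1640 with 5% FBS and 2 mM L-glutamine, plated at 5000–40,000 cells/well according to doubling time, and preincubated 24 h at 37 °C, 5% CO2. The single 10 µM dose (DMSO stock) was added, then incubated 48 h. Cells were TCA-fixed and stained with 0.4% SRB, read at 515 nm, and growth % calculated against time-zero and control plates.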

SK-MEL-2 [7] = experiment: Cytotoxicity against human SK-MEL-2 cells assessed as cell growth at 10 uM; details: read-out: Activity; procedure, shortened: as §2
CAKI-1 [8] = experiment: Cytotoxicity against human Caki1 cells assessed as cell growth at 100 nM after 48 hrs by sulforhodamine B assay; details: CAKI-1, 48 h, read-out: Activity
SF-295 = experiment: Cytotoxicity against human SF295 cells assessed as cell growth at 1 uM after 48 hrs by sulforhodamine B assay; details: SF-295, 48 h, read-out: Activity
OVCAR-5 = experiment: Cytotoxicity against human OVCAR5 cells assessed as cell growth at 0.01 uM after 48 hrs by sulforhodamine B assay; details: OVCAR-5, 48 h, read-out: Activity
LOX IMVI = experiment: Growth inhibition of human LOXIMVI cells after 48 hrs by sulforhodamine B assay; details: for CC50: read-out: LC50 (the source's name); procedure, shortened: as §1
RXF 393 = experiment: Cytotoxicity against human RXF393 cells assessed as cell growth at 10 uM; details: read-out: Activity; procedure, shortened: as §2
COLO 205 = experiment: Cytotoxicity against human COLO205 cells assessed as cell growth at 0.001 uM after 48 hrs by sulforhodamine B assay; details: COLO 205, 48 h, read-out: Activity
Procedure, shortened: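 NCI-60 five-dose screen. Cells were grown in RPMI 1640 with 5% FBS and 2 mM L-glutamine, plated at 5000–40,000 cells/well and preincubated for 24 h. Time-zero plates were TCA-fixed. DMSO-solubilized drug was added at five concentrations (10-fold or ½-log serial dilutions) for 48 h at 37 °C, 5% CO2. Cells were TCA-fixed, stained with 0.4% SRB and read at 515 nm. Percent growth used time-zero, control and test absorbances.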

U-251 = experiment: Cytotoxicity against human U251 cells assessed as cell growth at 0.01 uM after 48 hrs by sulforhodamine B assay; details: U-251, 48 h, read-out: Activity
SF-539 = experiment: Growth inhibition of human SF539 cells after 48 hrs by sulforhodamine B assay; details: SF-539, 48 h; for CC50: read-out: LC50 (the source's name); procedure, shortened: as §1
SF-268 [9] = experiment: Cytotoxicity against human SF268 cells assessed as cell growth at 10 uM; details: read-out: Activity; procedure, shortened: as §2
Malme-3M = experiment: Cytotoxicity against human MALME-3M cells assessed as cell growth at 100 nM after 48 hrs by sulforhodamine B assay; details: read-out: Activity
SNB-75 = experiment: Cytotoxicity against human SNB75 cells assessed as cell growth at 10 uM; details: read-out: Activity; procedure, shortened: as §2
[10] = Cytotoxicity against human RPMI8266 cells assessed as cell growth at 0.01 uM after 48 hrs by sulforhodamine B assay; details: read-out: Activity
UO-31 = experiment: Cytotoxicity against human UO31 cells assessed as cell growth at 100 nM after 48 hrs by sulforhodamine B assay; details: UO-31, 48 h, read-out: Activity

## Cc1cc(O)cc(-c2nn(CC#N)cc2-c2ccnc(-c3ccc(N(C)C)cc3)c2)c1
NCI-H522
  GI50: 1.93 µM
  TGI: 7.14 µM
  CC50: 68.1 µM
K562
  GI50: 2.55 µM
  LC50 (50% net cell kill): > 100 µM
  TGI: 32.8 µM
IGROV-1
  growth at 10 µM: -37%
SNB-19
  growth at 0.01 µM: 95%
SK-MEL-2 [1]
  growth at 1 µM: 11%
MDA-MB-468
  GI50: 1.63 µM
  LC50 (concentration giving 50% net cell kill): 9.94 µM
  TGI: 4.02 µM
DU-145
  GI50: 2.75 µM
  LC50: 53.2 µM
  TGI: 8.57 µM
MOLT-4
  growth at 0.01 µM: 96%
SK-OV-3 [2]
  growth at 10 µM: -38%
SK-OV-3 [3]
  growth at 0.001 µM: 92%
SF-268 [4]
  growth at 0.1 µM: 90%
CAKI-1 [5]
  growth at 10 µM: 44.5%
OVCAR-4
  growth at 0.1 µM: 101%
CAKI-1 [6]
  growth at 10 µM: -31%
MDA-MB-435
  growth at 10 µM: -43.2%
SK-MEL-2 [7]
  growth at 10 µM: 43.2%
CAKI-1 [8]
  growth at 0.1 µM: 85%
SF-295
  growth at 1 µM: -5%
OVCAR-5
  growth at 0.01 µM: 91%
LOX IMVI
  GI50: 5.13 µM
  TGI: 17.8 µM
  CC50: 47.7 µM
RXF 393
  growth at 10 µM: 64.7%
COLO 205
  growth at 0.001 µM: 109%
U-251
  growth at 0.01 µM: 94%
SF-539
  GI50: 2.12 µM
  TGI: 5.33 µM
  CC50: 27.3 µM
SF-268 [9]
  growth at 10 µM: 59.5%
Malme-3M
  growth at 0.1 µM: 94%
SNB-75
  growth at 10 µM: -12.8%
[10]
  growth at 0.01 µM: 99%
UO-31
  growth at 0.1 µM: 82%

## COc1cc(C)cc(-c2nn(CC#N)cc2-c2ccnc(-c3ccc(N(C)C)cc3)c2)c1
NCI-H522
  GI50: 0.196 µM
  TGI: 0.492 µM
  CC50: 3.24 µM
K562
  GI50: 0.161 µM
  LC50 (50% net cell kill): > 100 µM
  TGI: > 100 µM
IGROV-1
  growth at 10 µM: -6%
SNB-19
  growth at 0.01 µM: 97%
SK-MEL-2 [1]
  growth at 1 µM: 23%
MDA-MB-468
  GI50: 0.181 µM
  LC50 (concentration giving 50% net cell kill): 7.24 µM
  TGI: 0.635 µM
DU-145
  GI50: 0.319 µM
  LC50: > 100 µM
  TGI: 1.11 µM
MOLT-4
  growth at 0.01 µM: 93%
SK-OV-3 [2]
  growth at 10 µM: -40%
SK-OV-3 [3]
  growth at 0.001 µM: 105%
SF-268 [4]
  growth at 0.1 µM: 31%
CAKI-1 [5]
  growth at 10 µM: 13.9%
OVCAR-4
  growth at 0.1 µM: 33%
CAKI-1 [6]
  growth at 10 µM: -11%
MDA-MB-435
  growth at 10 µM: -22.6%
SK-MEL-2 [7]
  growth at 10 µM: 40.8%
CAKI-1 [8]
  growth at 0.1 µM: 14%
SF-295
  growth at 1 µM: -7%
OVCAR-5
  growth at 0.01 µM: 93%
LOX IMVI
  GI50: 0.681 µM
  TGI: 14.8 µM
  CC50: > 100 µM
RXF 393
  growth at 10 µM: -17.1%
COLO 205
  growth at 0.001 µM: 107%
U-251
  growth at 0.01 µM: 105%
SF-539
  GI50: 0.259 µM
  TGI: 0.596 µM
  CC50: > 100 µM
SF-268 [9]
  growth at 10 µM: 24.5%
Malme-3M
  growth at 0.1 µM: 46%
SNB-75
  growth at 10 µM: -25.5%
[10]
  growth at 0.01 µM: 110%
UO-31
  growth at 0.1 µM: 39%

## COc1cc(C)cc(-c2nn(CC#N)cc2-c2ccc(-c3cccc(C(C)=O)c3)nc2)c1
NCI-H522
  GI50: 1.64 µM
  TGI: 6.72 µM
  CC50: > 100 µM
K562
  GI50: 0.365 µM
  LC50 (50% net cell kill): > 100 µM
  TGI: > 100 µM
IGROV-1
  growth at 10 µM: -40%
SNB-19
  growth at 0.01 µM: 102%
SK-MEL-2 [1]
  growth at 1 µM: 22%
MDA-MB-468
  GI50: 0.275 µM
  LC50 (concentration giving 50% net cell kill): 52.3 µM
  TGI: 1.49 µM
DU-145
  GI50: 1.98 µM
  LC50: > 100 µM
  TGI: 4.95 µM
MOLT-4
  growth at 0.01 µM: 100%
SK-OV-3 [2]
  growth at 10 µM: -36%
SK-OV-3 [3]
  growth at 0.001 µM: 86%
SF-268 [4]
  growth at 0.1 µM: 91%
CAKI-1 [5]
  growth at 10 µM: 17.8%
OVCAR-4
  growth at 0.1 µM: 92%
CAKI-1 [6]
  growth at 10 µM: -18%
MDA-MB-435
  growth at 10 µM: -27.8%
SK-MEL-2 [7]
  growth at 10 µM: 35.4%
CAKI-1 [8]
  growth at 0.1 µM: 69%
SF-295
  growth at 1 µM: 16%
OVCAR-5
  growth at 0.01 µM: 68%
LOX IMVI
  GI50: 3.52 µM
  TGI: > 100 µM
  CC50: > 100 µM
RXF 393
  growth at 10 µM: -51%
COLO 205
  growth at 0.001 µM: 103%
U-251
  growth at 0.01 µM: 92%
SF-539
  GI50: 1.73 µM
  TGI: 4.65 µM
  CC50: > 100 µM
SF-268 [9]
  growth at 10 µM: 49.3%
Malme-3M
  growth at 0.1 µM: 66%
SNB-75
  growth at 10 µM: -23.9%
[10]
  growth at 0.01 µM: 93%
UO-31
  growth at 0.1 µM: 79%
